Data: ChEMBL document CHEMBL1938301, “Cyclohexane 1,3-diones and their inhibition of mutant SOD1-dependent protein aggregation and toxicity in PC12 cells” (Bioorg Med Chem, 2012)
Active and inactive are the calls of the source.

What was measured:
HEK293 = test: Cytoprotective activity against MG132-induced cytotoxicity in human HEK293 cells assessed as cell viability at 100 uM pre-treated for 24 hrs before MG132-induction measured after 48 hrs by Calcein-AM-based fluorimetry; type: functional
Rattus norvegicus [1] = test: Dose normalised AUC in Sprague-Dawley rat at 1 mg/kg, iv; type: ADME, organism-based; parameters: dose 1 mg/kg, route intravenous; details: in vivo
HeLa = test: Cytoprotective activity against MG132-induced cytotoxicity in human HeLa cells assessed as cell viability at 100 uM pre-treated for 24 hrs before MG132-induction measured after 48 hrs by Calcein-AM-based fluorimetry; type: functional
[2] = Half life in Sprague-Dawley rat at 1 mg/kg, po; type: ADME, organism-based; parameters: dose 1 mg/kg, route oral; details: in vivo
[3] = Clearance in Sprague-Dawley rat at 1 mg/kg, iv; type: ADME, organism-based; parameters: dose 1 mg/kg, route intravenous; details: in vivo
Caco-2 [4] = test: Apparent permeability from apical to basolateral side of human Caco2 cells at 50 uM after 2 hrs […]; type: ADME, cell-based; details: caco-2, 2 h
Summary of the method: (§1)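 Caco-2 monolayers on collagen-coated inserts, differentiated 3 weeks. The compound is dosed at 50 μM in HEPES/HBSS/glucose buffer, apical pH 6.5 and basolateral pH 7.4. For A→B, compound and 100 μM Lucifer yellow go apical. For B→A, compound goes basolateral with Lucifer yellow apical. Incubation is 2 h. Lucifer yellow fluorescence checks monolayer integrity (<1% transport). Papp = (dQ/dt)/(c0·A), in 10−6 cm/s.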

Cerebral cortex neuron = test: Cytoprotective activity against MG132-induced cytotoxicity in rat primary cortical neurons cells assessed as cell viability at 100 uM pre-treated for 24 hrs before MG132-induction measured after 48 hrs by Calcein-AM-based fluorimetry; type: functional
Summary of the method: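 Neurons from E18 rat cortex (Sprague-Dawley or Fischer 344), papain-dissociated, plated at 20,000 cells/well on poly-D-lysine, cultured 5 days in Neurobasal/B27 (~90% neurons). Six-point series from 100 μM top in roughly one-third steps, 24 h pre-incubation, then MG132 100 nM final. Viability read 48 h later by Calcein-AM (1 μM, 20 min, RT) fluorescence. Active if ≥5 SD above MG132 controls.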

[5] = (§2) Inhibition of SOD1 G93A mutant protein aggregation-mediated cytotoxicity in rat PC12 cells expressing yellow fluorescent protein assessed as increase in cell viability; type: cell-based; details: PC-12
SH-SY5Y = test: Cytoprotective activity against MG132-induced cytotoxicity in human SH-SY5Y cells assessed as cell viability at 100 uM pre-treated for 24 hrs before MG132-induction measured after 48 hrs by Calcein-AM-based fluorimetry; type: functional
[6] = AUClast in Sprague-Dawley rat at 1 mg/kg, po; type: ADME, organism-based; parameters: time 0 - last, dose 1 mg/kg, route oral; details: plasma
Liver microsomes = test: Half life in human liver microsomes at 5 uM by LC-MS/MS analysis; type: ADME, Microsome
Summary of the method: (§3)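 Incubation at 37 °C, in duplicate, with human or mouse liver microsomes (0.275 mg/mL protein) in 100 mM potassium phosphate pH 7.4 with 2 mM NADPH and 3 mM MgCl2. A minus-NADPH control was run. Samples were taken at 15 s and at 10, 20, 40 and 60 min, quenched in acidified acetonitrile with internal standard, and parent was quantified by LC-MS/MS. T1/2 = ln2/k from an exponential fit.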

PC-12 [7] = test: Inhibition of SOD1 G93A mutant protein aggregation-mediated cytotoxicity in rat PC12 cells expressing yellow fluorescent protein assessed as increase in cell viability relative to radicicol; type: cell-based; parameters: concentration or dose not given beside the values
Summary of the method: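 PC12 cells expressing G93A SOD1-YFP; MG132 proteasome inhibition induces cytotoxic mutant SOD1 aggregates. Cell survival measured as protection read-out; efficacy expressed relative to radicicol positive control.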

[8] = Toxicity in mouse administered as ip starting at 5 mg/kg and doubling the compound bid each day; type: organism-based; parameters: dose 5 mg/kg, route intraperitoneal; details: in vivo
Summary of the method: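 Maximum tolerated dose in mice by intraperitoneal injection. Dosing began at 5 mg/kg and was doubled b.i.d. each day, given once in the morning and once mid-afternoon.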

[9] = AUClast in Sprague-Dawley rat at 1 mg/kg, iv; type: ADME, organism-based; parameters: time 0 - last, dose 1 mg/kg, route intravenous; details: plasma
[10] = Half life in Sprague-Dawley rat at 1 mg/kg, iv; type: ADME, organism-based; parameters: dose 1 mg/kg, route intravenous; details: in vivo
in vivo = details: Sprague-Dawley, rat, po, 1 mg/kg
Rattus norvegicus [11] = test: Dose normalised AUC in Sprague-Dawley rat at 1 mg/kg, po; type: ADME, organism-based; parameters: dose 1 mg/kg, route oral; details: in vivo
[12] = Cmax in Sprague-Dawley rat at 1 mg/kg, po; type: ADME, organism-based; parameters: dose 1 mg/kg, route oral; details: in vivo
[13] = Volume of distribution at steady state in Sprague-Dawley rat at 1 mg/kg, iv; type: ADME, organism-based; parameters: dose 1 mg/kg, route intravenous; details: in vivo, read-out: Vdss
[14] = Solubility of the compound in phosphate buffer saline after 1 hrs by spectrophotometry; type: physicochemical; details: phosphate buffered saline
Summary of the method: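 DMSO stocks at 100× final (threefold serial dilutions) diluted into PBS and held 1 h at room temperature. Precipitate checked visually and by absorbance at 450 nm. The solubility limit was taken as the highest concentration not cloudy and with absorbance not above background.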

Liver = test: Half life in mouse liver microsomes at 5 uM by LC-MS/MS analysis; type: ADME, Microsome; summary of the method: as §3
[15] = Oral bioavailability in Sprague-Dawley rat at 1 mg/kg; type: ADME, organism-based; details: in vivo
PC-12 [16] = test: Cytoprotective activity against MG132-induced cytotoxicity in rat PC12 cells assessed as cell viability at 100 uM pre-treated for 24 hrs before MG132-induction measured after 48 hrs by Calcein-AM-based fluorimetry; type: functional
hERG (KCNH2) = hERG (KCNH2) (Homo sapiens, UniProt Q12809); test: Inhibition of human ERG expressed in HEK293 cells at 10 uM; type: cell-based; details: HEK293 cells expressing hERG
Sequence of hERG (KCNH2) (Q12809 whole entry): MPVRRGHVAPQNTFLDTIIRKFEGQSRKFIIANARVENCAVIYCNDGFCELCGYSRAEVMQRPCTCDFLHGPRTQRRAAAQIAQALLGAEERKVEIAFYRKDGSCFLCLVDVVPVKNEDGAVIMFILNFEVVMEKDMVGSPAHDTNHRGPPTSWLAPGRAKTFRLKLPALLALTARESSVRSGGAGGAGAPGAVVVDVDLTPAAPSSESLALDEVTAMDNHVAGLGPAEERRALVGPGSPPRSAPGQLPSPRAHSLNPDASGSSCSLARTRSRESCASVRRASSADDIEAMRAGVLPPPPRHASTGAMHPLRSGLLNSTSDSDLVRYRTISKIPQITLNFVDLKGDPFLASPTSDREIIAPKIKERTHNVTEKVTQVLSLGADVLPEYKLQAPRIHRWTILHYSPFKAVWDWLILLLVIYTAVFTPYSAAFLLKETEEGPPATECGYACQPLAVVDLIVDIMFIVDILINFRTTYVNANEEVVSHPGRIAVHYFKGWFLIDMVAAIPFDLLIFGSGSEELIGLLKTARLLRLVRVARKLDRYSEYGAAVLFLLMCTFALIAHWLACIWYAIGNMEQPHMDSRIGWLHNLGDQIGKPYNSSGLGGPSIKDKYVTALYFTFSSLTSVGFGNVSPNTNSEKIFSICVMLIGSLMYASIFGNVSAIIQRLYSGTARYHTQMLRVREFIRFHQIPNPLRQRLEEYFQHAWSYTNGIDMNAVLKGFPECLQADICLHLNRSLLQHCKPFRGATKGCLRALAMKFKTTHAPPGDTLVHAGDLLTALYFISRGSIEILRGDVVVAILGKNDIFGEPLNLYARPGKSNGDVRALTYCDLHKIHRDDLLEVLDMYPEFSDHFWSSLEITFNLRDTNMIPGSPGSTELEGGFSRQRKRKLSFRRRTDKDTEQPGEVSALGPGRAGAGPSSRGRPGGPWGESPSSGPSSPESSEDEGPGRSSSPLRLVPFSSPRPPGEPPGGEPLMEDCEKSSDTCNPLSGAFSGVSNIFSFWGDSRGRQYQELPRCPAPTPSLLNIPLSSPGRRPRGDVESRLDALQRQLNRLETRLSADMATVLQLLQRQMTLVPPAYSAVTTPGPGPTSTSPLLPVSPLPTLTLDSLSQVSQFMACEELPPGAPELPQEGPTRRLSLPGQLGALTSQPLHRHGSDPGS

Caco-2 [17] = test: Apparent permeability from basolateral to apical side of human Caco2 cells at 50 uM after 2 hrs […]; type: ADME, cell-based; details: caco-2, 2 h; summary of the method: as §1
[18] = Ratio of drug level in brain to plasma in mutant SOD1 G93A transgenic mouse at 50 mg/kg, ip after 4 hrs; type: ADME, organism-based; parameters: dose 50 mg/kg, route intraperitoneal; details: read-out: BPR
Summary of the method: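 Single i.p. bolus of 50 mg/kg in G93A SOD1 transgenic mice (18 animals). Blood and brain sampled at 0–24 h, snap-frozen in liquid nitrogen and stored at −80 °C. Brain and plasma concentrations were compared at 4 h, within the plasma plateau.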

Caco-2 [19] = test: Efflux ratio of permeability from basolateral to apical over apical to basolateral side in human Caco2 cells at 50 uM after 2 hrs […]; type: ADME, cell-based; details: caco-2, 2 h
Summary of the method: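 Caco-2 monolayers were grown for three weeks on collagen-coated inserts and fed every 2 days. The transport buffer was 10 mM HEPES with 1.98 g/L glucose in HBSS, pH 6.5 apical and pH 7.4 basolateral. Compound was added at 50 μM on the donor side, with 100 μM Lucifer yellow apically, for 2 h. Compound was quantified by LC-MS/MS; Lucifer yellow fluorescence checked monolayer integrity. Papp = (dQ/dt)/(c0·A); ratio taken as B→A over A→B.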

Plasma = test: Half life in mouse plasma at 5 uM by LC-MS/MS analysis; type: ADME, cell-free
Summary of the method: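 Mouse plasma incubation at 37 °C in duplicate alongside a PBS control, with warfarin and diltiazem as controls. Time points at 15 s and 10, 20, 40 and 60 min; samples precipitated with acetonitrile containing internal standard, then LC-MS/MS. Plasma/PBS response ratio gave % remaining, fitted first-order for half-life.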

PC-12 [20] = test: as §2; type: cell-based

Structure (SMILES)	Activity (HEK293)	Activity (HeLa)	Papp (Caco-2 [4]) [cm'-6/s]	Activity (Cerebral cortex neuron)	EC50 [5] [nM]	Activity (SH-SY5Y)	t1/2 (Liver microsomes)	Efficacy (PC-12 [7]) [%]	t1/2 (Liver)	Activity (PC-12 [16])	Papp (Caco-2 [17]) [cm'-6/s]	further results
O=C1CC(=O)CC(c2cc(C(F)(F)F)cc(C(F)(F)F)c2)C1	inactive	inactive	38	inactive	700	inactive	>= 180 min	100	>= 180 min	Active	5.7	AUC/dose (Rattus norvegicus [1]): 1996 ng·h/mL; half-life [2]: 3.2 h; clearance [3]: 8.4 mL/min/kg; AUC(0-t) [6]: 1760 ng·h/mL; MTD [8]: 80 mg/kg; AUC(0-t) [9]: 1980 ng·h/mL; half-life [10]: 3.7 h; Tmax (in vivo): 0.5 h; AUC/dose (Rattus norvegicus [11]): 1774 ng·h/mL; Cmax [12]: 468 ng/mL; Vd [13]: 1.5 L/kg; solubility at 1 h [14]: ≥ 500 µM; bioavailability [15]: 89%; inhibition at 10 µM (hERG (KCNH2)): 7.8%; Kp at 4 h [18]: 0.86
CC(Oc1cc(C(F)(F)F)cc(C(F)(F)F)c1)C1CC(=O)CC(=O)C1 (racemic)			24.8		700		1.18 h	100	0.75 h		3.1	Ratio (Caco-2 [19]): 0.1; t1/2 (Plasma): > 1 h
O=c1cc(COc2cc(Cl)cc(Cl)c2)[nH][nH]1	Active	Active		Active		Active				Active		
O=C1CC(=O)N(CCc2ccccc2)C(=O)N1CCc1ccccc1	Active	Active		Active		Active		100		Active		
C[C@@H]1C[C@H]2O[C@@H]2/C=C\C=C\C(=O)Cc2c(Cl)c(O)cc(O)c2C(=O)O1												Efficacy (PC-12 [20]): 85%
